According to paper PMC3660010 (Diabetologia, 2012):
Entries after “also recorded” stand apart in the source; their conditions may differ. Ends that are not written are not given here.

Columns and labels:
[1] = tested on: hIAPP fibrils; experiment: Transmission electron microscopy of hIAPP fibrils; type: biochemical, human; conditions: 37°C, 20 h; for hIAPP fibrils by TEM in the presence of protein: hIAPP 25 μmol/l with 0.5 μmol/l protein
[2] = target: NEPx (Homo sapiens, UniProt P08473, E585V); experiment: Cleavage of hIAPP by catalytically compromised NEPx, reverse phase HPLC; type: biochemical; conditions: 20 μmol/l hIAPP, 400 nmol/l NEPx, 37°C, 1 h
In short: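 Enzyme: recombinant human NEP ectodomain E585V mutant, expressed in CHO-S cells as a His-tagged growth hormone fusion. Purified by nickel affinity, PreScission removal of growth hormone, and MonoQ anion exchange. 20 μmol/l hIAPP incubated with the enzyme in 20 mmol/l MES, pH 6.5, at 37°C. Stopped with TFA to 0.5%. Reverse-phase HPLC on a C4 column.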

[3] = tested on: INS 832/13 insulinoma cells; experiment: MTT assay, synthetic hIAPP-induced cytotoxicity; type: cell-based, rat; conditions: 48 h; for viable cells relative to vehicle control cells (MTT), peptide alone: 20 μmol/l synthetic peptide, INS 832/13, mean ± SEM
In short: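 INS 832/13 cells were exposed to 20 μmol/l synthetic hIAPP plus 4, 40 or 400 nmol/l recombinant NEP or NEPx for 48 h, with vehicle (0.8% DMSO in media), 20 μmol/l rIAPP and 400 nmol/l transferrin controls. MTT added 1:10 from 5 mg/ml stock, 4 h at 37°C, HCl/isopropanol, A570. Viability as % of vehicle; mean ± SEM, n = 3 to 9, one-way ANOVA with Dunnett's test.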

[4] = tested on: INS 832/13 insulinoma cells; experiment: Cleaved caspase-3 Western blot, synthetic hIAPP-induced apoptosis; type: cell-based, rat; conditions: 20 μmol/l synthetic peptide, 24 h
[5] = target: T1, NEP (Homo sapiens, UniProt P08473); experiment: Fluorogenic assay of NEP activity, inhibition by phosphoramidon; type: biochemical
[6] = target: NEP^E585V mutant (NEPx) (Homo sapiens, UniProt P08473, E585V); experiment: Fluorogenic assay of NEPx activity, inhibition by phosphoramidon; type: biochemical; conditions: GAAF-4-MNA as substrate
[7] = target: T1, NEP; experiment: Cleavage of peptide by neprilysin, reverse phase HPLC and mass spectrometry; type: biochemical; conditions: 37°C
In short: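 Purified His-tagged recombinant human NEP (CHO-S-expressed, nickel-affinity and anion-exchange purified), 400 nmol/l, incubated with 20 μmol/l hIAPP (from 2.5 mmol/l DMSO stock) in 20 mmol/l MES, pH 6.5, 37°C for 60 min, with or without phosphoramidon; catalytically compromised E585V mutant run in parallel. Stopped with TFA to 0.5%, reverse-phase HPLC on C4 column; products collected manually for mass spectral identification.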

[8] = tested on: NEP; conditions: cited from earlier work
[9] = tested on: neprilysin (NEP); experiment: 400 nmol/l recombinant NEP in 20 mmol/l MES buffer, pH 6.5; conditions: human, 37°C, up to 60 min
[10] = tested on: INS 832/13 insulinoma cells; experiment: MTT assay, hIAPP overexpression-induced cytotoxicity; type: cell-based, rat; conditions: 48 h; for effect on hIAPP overexpression-induced cytotoxicity (MTT), 400 nmol/l protein: adenovirus prepro-hIAPP-GFP MOI 100, 400 nmol/l protein in media
In short: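 INS 832/13 rat insulinoma cells (RPMI 1640, 11.1 mmol/l glucose, 10% FBS, 37°C, 5% CO2) transduced with adenovirus encoding prepro-hIAPP-GFP at MOI 100; GFP and prepro-rIAPP-GFP viruses as controls. Recombinant NEP or NEPx (4, 40, 400 nmol/l) or transferrin (400 nmol/l) added to media. After 48 h, MTT 4 h at 37°C, acidic isopropanol, A570; viability as % of vehicle control.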

[11] = Fluorogenic assay of NEP activity with GAAF-4-MNA as substrate; type: biochemical; conditions: 100 μmol/l GAAF-4-MNA, 20 mmol/l MES pH 6.5, 37°C
[12] = 20 μmol/l synthetic hIAPP, mean ± SEM, n = 3 to 9

## CC[C@H](C)[C@H](NC(=O)[C@H](C)NC(=O)CNC(=O)[C@H](Cc1ccccc1)NC(=O)[C@H](CC(N)=O)NC(=O)[C@H](CC(N)=O)NC(=O)[C@H](CO)NC(=O)[C@H](CO)NC(=O)[C@H](Cc1c[nH]cn1)NC(=O)[C@@H](NC(=O)[C@H](CC(C)C)NC(=O)[C@H](Cc1ccccc1)NC(=O)[C@H](CC(N)=O)NC(=O)[C@H](C)NC(=O)[C@H](CC(C)C)NC(=O)[C@H](CCCNC(=N)N)NC(=O)[C@H](CCC(N)=O)NC(=O)[C@@H](NC(=O)[C@H](C)NC(=O)[C@@H]1CSSC[C@H](NC(=O)[C@@H](N)CCCCN)C(=O)N[C@@H](CC(N)=O)C(=O)N[C@@H]([C@@H](C)O)C(=O)N[C@@H](C)C(=O)N[C@@H]([C@@H](C)O)C(=O)N1)[C@@H](C)O)C(C)C)C(=O)N[C@@H](CC(C)C)C(=O)N[C@@H](CO)C(=O)N[C@@H](CO)C(=O)N[C@H](C(=O)N[C@@H](CC(N)=O)C(=O)N[C@H](C(=O)NCC(=O)N[C@@H](CO)C(=O)N[C@@H](CC(N)=O)C(=O)N[C@H](C(=O)N[C@@H](Cc1ccc(O)cc1)C(N)=O)[C@@H](C)O)C(C)C)[C@@H](C)O [hIAPP, IAPP (1–37, disulfide bridge 2–7, amide), reference compound]
[1]; hIAPP 25 μmol/l with buffer
  hIAPP fibrils by TEM, untreated hIAPP (CTRL): fibrils were observed
[2]
  cleavage of hIAPP by NEPx: no cleavage
[3]; n = 3 to 9
  viable cells relative to vehicle control cells (MTT), peptide alone: 15.6 ± 3.5%
[4]
  induction of apoptosis (increase in cleaved caspase-3), peptide alone: induced apoptosis

## CC(C)C[C@H](NP(=O)(O)O[C@@H]1O[C@@H](C)[C@H](O)[C@@H](O)[C@H]1O)C(=O)N[C@@H](Cc1c[nH]c2ccccc12)C(=O)O [phosphoramidon]
[5]; GAAF-4-MNA as substrate
  activity of NEP in the presence of phosphoramidon: undetectable levels
[5]; read-out: inhibition of NEP activity
  inhibition at 50 µM: > 99%
[6]
  activity of NEPx in the presence of phosphoramidon: undetectable levels
[7]; 20 μmol/l hIAPP, 400 nmol/l NEP, 60 min, HPLC
  effect of NEP inhibitor on hIAPP cleavage by NEP: blocked

## IAPP (1–37, disulfide bridge 2–7, amide)
[8]
  not cleaved: concluded that NEP did not cleave hIAPP
[9]
  cleaved bond: Arg11-Leu12, major; also recorded: Leu12-Ala13, major

## ILSSTNVGSNTY-NH2
[7]; product of hIAPP (20 μmol/l) with 400 nmol/l NEP, initially increased with time, then decreased (HPLC)
  further cleavage of the product by NEP: appeared to be further cleaved

## TF: transferrin used as protein control [reference compound]
[1]
  hIAPP fibrils by TEM in the presence of protein: fibrils were observed
[3]; [12]
  viable cells (MTT) with hIAPP in the presence of 400 nmol/l protein: did not protect
[10]
  effect on hIAPP overexpression-induced cytotoxicity (MTT), 400 nmol/l protein: had no effect

## rIAPP: synthetic rodent islet amyloid polypeptide, non-aggregating control [reference compound]
[3]; n = 3 to 9
  viable cells relative to vehicle control cells (MTT), peptide alone: did not cause significant cytotoxicity
[4]
  induction of apoptosis (increase in cleaved caspase-3), peptide alone: but not rIAPP, induced apoptosis

B1: NEPx: catalytically compromised NEP^E585V mutant ectodomain, about 80% pure (protein, UniProt P08473 52-750, looked up, variant E585V)
extracellular domain: YDDGICKSSDCIKSAARLIQNMDATTEPCTDFFKYACGGWLKRNVIPETSSRYGNFDILRDELEVVLKDVLQEPKTEDIVAVQKAKALYRSCINESAIDSRGGEPLLKLLPDIYGWPVATENWEQKYGASWTAEKAIAQLNSKYGKKVLINLFVGTDDKNSVNHVIHIDQPRLGLPSRDYYECTGIYKEACTAYVDFMISVARLIRQEERLPIDENQLALEMNKVMELEKEIANATAKPEDRNDPMLLYNKMTLAQIQNNFSLEINGKPFSWLNFTNEIMSTVNISITNEEDVVVYAPEYLTKLKPILTKYSARDLQNLMSWRFIMDLVSSLSRTYKESRNAFRKALYGTTSETATWRRCANYVNGNMENAVGRLYVEAAFAGESKHVVEDLIAQIREVFIQTLDDLTWMDAETKKRAEEKALAIKERIGYPDDIVSNDNKLNNEYLELNYKEDEYFENIIQNLKFSQSKQLKKLREKVDKDEWISGAAVVNAFYSSGRNQIVFPAGILQPPFFSAQQSNSLNYGGIGMVIGHVITHGFDDNGRNFNKDGDLVDWWTQQSASNFKEQSQCMVYQYGNFSWDLAGGQHLNGINTLGENIADNGGLGQAYRAYQNYIKKNGEEKLLPGLDLNHKQLFFLNFAQVWCGTYRPEYAVNSIKTDVHSPGNFRIIGTLQNSAEFSEAFHCRKNSYMNPEKKCRVW
modifications: extracellular domain
[11]
  NEP activity abolished by the E585V mutation: greater than 98%
[11]; fluorescence ex 340/em 425 nm
  activity relative to wild-type NEP activity: ~ 1.7%
[1]
  hIAPP fibrils by TEM in the presence of protein: fibrils were observed
[3]; [12]
  viable cells (MTT) with hIAPP in the presence of 400 nmol/l protein: 58.4 ± 9.3%
[10]; adenovirus prepro-hIAPP-GFP MOI 100, 4, 40 or 400 nmol/l NEPx
  effect on hIAPP overexpression-induced cytotoxicity (MTT), NEPx: had no effect

B2: NEP: recombinant ectodomain of human neprilysin expressed in CHO-S cells (protein, UniProt P08473 52-750, looked up)
extracellular domain: YDDGICKSSDCIKSAARLIQNMDATTEPCTDFFKYACGGWLKRNVIPETSSRYGNFDILRDELEVVLKDVLQEPKTEDIVAVQKAKALYRSCINESAIDSRGGEPLLKLLPDIYGWPVATENWEQKYGASWTAEKAIAQLNSKYGKKVLINLFVGTDDKNSVNHVIHIDQPRLGLPSRDYYECTGIYKEACTAYVDFMISVARLIRQEERLPIDENQLALEMNKVMELEKEIANATAKPEDRNDPMLLYNKMTLAQIQNNFSLEINGKPFSWLNFTNEIMSTVNISITNEEDVVVYAPEYLTKLKPILTKYSARDLQNLMSWRFIMDLVSSLSRTYKESRNAFRKALYGTTSETATWRRCANYVNGNMENAVGRLYVEAAFAGESKHVVEDLIAQIREVFIQTLDDLTWMDAETKKRAEEKALAIKERIGYPDDIVSNDNKLNNEYLELNYKEDEYFENIIQNLKFSQSKQLKKLREKVDKDEWISGAAVVNAFYSSGRNQIVFPAGILQPPFFSAQQSNSLNYGGIGMVIGHEITHGFDDNGRNFNKDGDLVDWWTQQSASNFKEQSQCMVYQYGNFSWDLAGGQHLNGINTLGENIADNGGLGQAYRAYQNYIKKNGEEKLLPGLDLNHKQLFFLNFAQVWCGTYRPEYAVNSIKTDVHSPGNFRIIGTLQNSAEFSEAFHCRKNSYMNPEKKCRVW
modifications: extracellular domain
[1]
  hIAPP fibrils by TEM in the presence of protein: fibrils were not seen
[3]; 20 μmol/l synthetic hIAPP, 4 nmol/l protein, not statistically significant
  viable cells (MTT) with hIAPP in the presence of 4 nmol/l protein: 39.4 ± 15.3%
[3]; 20 μmol/l synthetic hIAPP, 40 nmol/l protein, mean ± SEM, n = 3 to 9
  viable cells (MTT) with hIAPP in the presence of 40 nmol/l protein: 92.9 ± 9.5%
[3]; [12]
  viable cells (MTT) with hIAPP in the presence of 400 nmol/l protein: 84.5 ± 7.3%
[10]
  effect on hIAPP overexpression-induced cytotoxicity (MTT), 400 nmol/l protein: reduced this hIAPP induced cytotoxicity
[10]; adenovirus prepro-hIAPP-GFP MOI 100, 4 or 40 nmol/l
  effect on hIAPP overexpression-induced cytotoxicity (MTT), lower concentrations of NEP: had no effect
